{"data": "Measured values gathered from unrelated publications", "target": "Protein kinase C eta type (PRKCH, Homo sapiens, UniProt P24723)", "note": "Protocols differ between the studies behind these lines."}
{"SMILES": "COc1cnc(Nc2cccc(S(N)(=O)=O)c2)nc1N1CCN(c2ccccc2)CC1", "read-out": "binding", "technique": "competition with immobilised ligand", "tested at": "1 µM", "remaining binding": "100%"}
{"SMILES": "O=C(Nc1c[nH]nc1C(=O)NC1CCNCC1)c1cc(F)cc(F)c1", "read-out": "binding", "technique": "competition with immobilised ligand", "tested at": "1 µM", "remaining binding": "73%"}
{"SMILES": "CCS(=O)(=O)c1cc2cc(C[C@@](O)(CC(C)(C)c3ccc(F)cc3C(N)=O)C(F)(F)F)[nH]c2cn1", "read-out": "cell-free assay", "technique": "competition with immobilised ligand", "tested at": "1 µM", "remaining binding": "100%"}
{"SMILES": "CN(CCCC(F)(F)F)c1nccc(-c2cnn3ncccc23)n1", "read-out": "binding", "tested at": "1 µM", "remaining binding": "89%"}
{"SMILES": "CN(C)CC#Cc1ccc(OCCCc2sc(N3CCc4cccc(C(=O)Nc5nc6ccccc6s5)c4C3)nc2C(=O)O)c(F)c1", "read-out": "cell-free assay", "technique": "competition with immobilised ligand", "tested at": "1 µM", "remaining binding": "74%"}
{"SMILES": "FC(F)(F)Oc1cccc(-c2cnc3ccc(-c4ccncc4)nn23)c1", "read-out": "cell-free assay", "technique": "competition with immobilised ligand", "tested at": "5 µM", "remaining binding": "91%"}
{"SMILES": "CN(C)c1nccc(-c2cnc3ncccn23)n1", "read-out": "binding", "tested at": "1 µM", "remaining binding": "100%"}
{"SMILES": "COc1ccc2c(c1)O[C@@H](c1ccc(OC)c(OC)c1)C[C@H]2NC(=O)C1(c2ccc3c(c2)OC(F)(F)O3)CC1", "read-out": "cell-free assay", "technique": "competition with immobilised ligand", "tested at": "1 µM", "remaining binding": "96%"}
{"SMILES": "O=C(c1ccc(Nc2ncc(Cl)c(-c3cc4ccccc4s3)n2)cc1)N1CCC(N2CCCC2)CC1", "read-out": "binding", "technique": "competition with immobilised ligand", "tested at": "1 µM", "remaining binding": "12%"}
{"SMILES": "CCCCN(CCCC)C(=O)CN1C[C@H](c2cc(OC)c3c(c2)OCO3)[C@@H](C(=O)O)[C@@H]1CC(C)(C)CCC", "read-out": "cell-free assay", "technique": "competition with immobilised ligand", "tested at": "1 µM", "remaining binding": "100%"}
{"SMILES": "O=C(c1ccc(Nc2ncc(Cl)c(-c3ccc(Cl)s3)n2)cc1)N1CCC(N2CCCC2)CC1", "read-out": "binding", "technique": "competition with immobilised ligand", "tested at": "1 µM", "remaining binding": "46%"}
{"SMILES": "N[C@@H]1CCN(c2nccc(-c3cnn4ncccc34)n2)C1", "read-out": "binding", "tested at": "1 µM", "remaining binding": "100%"}
{"SMILES": "c1cncc(-c2cccc(Nc3nccc(NC4CCCCC4)n3)c2)c1", "read-out": "binding", "technique": "competition with immobilised ligand", "tested at": "10 µM", "remaining binding": "73%"}
{"SMILES": "CN(C)c1ncc(F)c(-c2cnn3ncccc23)n1", "read-out": "binding", "tested at": "1 µM", "remaining binding": "100%"}
{"SMILES": "COc1cc(-c2cn(C3CCc4c(F)cccc4N(CC(F)(F)F)C3=O)nn2)ccc1-n1cnc(C)c1 (stereo not shown)", "read-out": "cell-free assay", "technique": "competition with immobilised ligand", "tested at": "1 µM", "remaining binding": "100%"}
{"SMILES": "F[C@@H]1CCN(c2nccc(-c3cnn4ncccc34)n2)C1", "read-out": "binding", "tested at": "1 µM", "remaining binding": "100%"}
{"SMILES": "Nc1ncc2c(n1)-c1c([nH]c3ccc(C#CC4CC4)cc13)CCCC2", "read-out": "binding", "technique": "competition with immobilised ligand", "tested at": "1 µM", "remaining binding": "100%"}
{"SMILES": "CCN1CCN(Cc2ccc(C(=O)Nc3ccc(C)c(Oc4ccc5c(c4)CC(=O)N5)c3)cc2C(F)(F)F)CC1", "read-out": "binding", "technique": "competition with immobilised ligand", "tested at": "1 µM", "remaining binding": "100%"}
{"SMILES": "C[C@H]1CCN(c2nccc(-c3cnn4ncccc34)n2)C1", "read-out": "binding", "tested at": "1 µM", "remaining binding": "93%"}
{"SMILES": "Cc1cnc(Nc2ccc(C(=O)N3CCC(N4CCCC4)CC3)cc2)nc1-c1cc2ccccc2s1", "read-out": "binding", "technique": "competition with immobilised ligand", "tested at": "1 µM", "remaining binding": "15%"}
{"SMILES": "C[C@@H]1CN(c2cc(-c3n[nH]c4ccc(OC5(C)CC5)cc34)ncn2)C[C@H](C)O1", "read-out": "cell-free assay", "technique": "competition with immobilised ligand", "tested at": "0.1 µM", "remaining binding": "92%"}
{"SMILES": "COc1ncc2cc3ccccc3nc2c1C#N", "read-out": "cell-free assay", "technique": "competition with immobilised ligand", "tested at": "5 µM", "remaining binding": "90%"}
